# Shown are actives, neighbours in structure and some others; about 3.5% of the full set was active somewhere.
# MrgX1 PAM: allosterically activates human MrgX1 receptor signaling; Q96LB2; MrgX1-HEK293, Fluo-4 calcium flux, FDSS; hits give high values; B-score at 10 µM; actives 0.63% (n = 310,000); AID 588675;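 active means plate-corrected calcium response at least 3 library SD above typical, normal starting fluorescence, not activating the receptor alone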;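 further: compound read alongside a low EC10 to EC30 dose of BAM8-22 agonist; peak minus trough fluorescence over baseline measured at the second addition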
# Target sequence (Q96LB2 whole entry, looked up): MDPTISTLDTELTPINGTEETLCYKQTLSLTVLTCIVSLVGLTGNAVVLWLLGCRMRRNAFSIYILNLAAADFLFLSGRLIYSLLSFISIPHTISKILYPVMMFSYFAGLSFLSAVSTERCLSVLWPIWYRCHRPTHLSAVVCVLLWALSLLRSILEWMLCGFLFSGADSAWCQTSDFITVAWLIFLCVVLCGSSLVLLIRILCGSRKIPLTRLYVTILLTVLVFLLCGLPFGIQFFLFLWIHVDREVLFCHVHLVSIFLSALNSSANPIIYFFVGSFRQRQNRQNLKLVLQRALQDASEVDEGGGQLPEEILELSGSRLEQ
# RGS4 pot: RGS4 potentiation or activation; HEK293 M3R/inducible RGS4, carbachol calcium flux Fluo4; hits give low values; actives 0.92% (n = 310,000); B-score at 10 µM;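 active means B-score of the integrated calcium signal more than 4 SD below the library mean, with starting fluorescence not abnormally high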;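 further: negative B-score means reduced calcium response which marks RGS4 activation or potentiation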
#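 Assay system: HEK293 FlpIn-TREx cells, stable M3R, doxycycline-inducible RGS4 / Probe or stimulus: carbachol, ECmax concentration / Times: overnight RGS4 induction, 30 min dye load 37 °C, 20 min compound RT / Signal: kinetic calcium fluorescence imaging with Fluo4-AM dye, 2 µM / Measure: Agonist-evoked peak-minus-minimum fluorescence over baseline, integrated ratio, B score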
# RGS4 block: inhibitors of human RGS4; P49798; HEK293 M3R/RGS4 inducible, Fluo-4 calcium flux; hits give high values; triggered by carbachol at its EC20; B-score at 10 µM; actives 0.45% (n = 310,000); AID 463165;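 active means B-score, a plate-corrected calcium signal, over three deviations above library mean, with baseline fluorescence within five deviations of library mean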;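 further: RGS4 expression induced by doxycycline in cells with stable M3 receptor; B-score is computed from the integrated fluorescence ratio over baseline after carbachol; higher B-score means a larger calcium signal and so more RGS4 inhibition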
# MrgX1 antagonist: antagonists of human MrgX1 receptor; B-score at 10 µM; MRGX1-HEK293 calcium flux, Fluo-4, BAM8-22 antagonism; hits give low values; Q96LB2; actives 1.3% (n = 310,000);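 active means calcium-response B-score plate-corrected more than 3 library SD below zero, starting fluorescence within 5 deviations, no agonist response on first addition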;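 further: peak minus trough fluorescence over baseline after final BAM8-22 challenge near maximal dose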
# MrgX1 agonist: activates human MrgX1 receptor signaling; Q96LB2; MrgX1-HEK293 cells, Fluo-4 calcium fluorescence, agonist mode; hits give high values; B-score at 10 µM; actives 0.44% (n = 310,000);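 active means calcium response B-score plate-corrected fluorescence ratio at least 3 library SD, with starting fluorescence B-score inside 5 SD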
#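 Assay system: MrgX1-expressing HEK293 cells / Amount: fifteen thousand cells per well / Doses: test compound in the initial addition of three / Timing: cells plated overnight, dye loaded 0.5 h 37 °C, 0.5 h room temperature / Technique: kinetic calcium dye fluorescence, Fluo-4 NW / Control set: positive and negative controls per plate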
# * marks the source's active call; other numbers are inactive results; i = inactive; / = no result shown; ! = not confirmed by another sample.
SMILES,MrgX1 PAM,RGS4 pot,RGS4 block,MrgX1 antagonist,MrgX1 agonist
COc1ccc(/C=C/C(=O)Nc2ccccc2C)cc1S(=O)(=O)N1CCOCC1,7.95*,i,i,i,i
Nc1c2c(nc3ccc(Br)cc13)N(C1CCCCC1)CC2,14.4*,i,i,i,i
Cc1ccc(NS(=O)(=O)c2cccc([N+](=O)[O-])c2)nc1,i,i,i,i,i
C[N+]1(CCOC(=O)C2(c3ccccc3)CCCC2)CCCCC1,i,-7.47*,i,i,i
O=C(/C=C/C=C/c1ccccc1)c1ccco1,i,i,i,i,i
Cc1cccc(-n2c(CNC(=O)c3ccc(S(=O)(=O)N(C)C)cc3)nnc2SCC(=O)Nc2ccc(F)cc2)c1,i,-8.1*,i,i,i
Cc1cc(C(C)(C)C)c(O)c(C(C)(C)C)c1,i,i,i,i,i
CN1C2CC(OC(=O)C(CO)c3ccccc3)CC1C1OC12 (stereo not given),i,-7.94*!,i,i,i
COc1cc(C(=O)N/N=C/c2ccc(OC(=O)c3ccccc3Cl)c(OC)c2)ccc1O,i,-9.9*,i,-4.65*,i
CC(C)(C)NC(=O)[C@@H]1C[C@@H]2CCCC[C@@H]2CN1C[C@@H](O)[C@H](Cc1ccccc1)NC(=O)[C@H](CC(N)=O)NC(=O)c1ccc2ccccc2n1,i,i,i,-5.98*!,i
CCn1ncc(/C=N\NC(=O)c2ccc3c(c2)c(C)c(C)n3Cc2ccccc2)c1C,i,i,i,i,i
CCOC(=O)N1CCN(C(=O)c2cn(CC)c3cc(N4CCN(C)CC4)c(F)cc3c2=O)CC1,i,i,i,-7.59*,i
CN1[C@@H]2CC[C@H]1CC(OC(=O)C(CO)c1ccccc1)C2 (stereo not given in full),i,-7.01*,i,i,i
CCn1c(Cl)c(C=O)s/c1=N\S(=O)(=O)c1ccccc1,i,i,i,i,30.9*
c1ccc2nc3ccccc3nc2c1,i,i,i,i,i
CC(=O)Nc1ccc(NC(=O)[C@@H](NC(=O)N2C[C@H]3C[C@@H](C2)c2cccc(=O)n2C3)C(C)C)cc1,i,i,i,i,i
COc1ccc(CNc2nc3ccc(C)cc3s2)c(OC)c1OC,i,i,i,i,i
CS(=O)(=O)NNC(=O)Cn1nnc(-c2ccc(OCc3ccccc3Cl)cc2)n1,9.65*,i,i,i,i
Cc1c(OCC(=O)NCCN2CCOCC2)ccc2c1oc(=O)c1ccccc12,i,i,i,i,i
CCOc1ccc(/C=C2/C(=O)N(c3ccc(OC)cc3)C(=S)N2CC(=O)OC)cc1OCC,i,i,i,-6.39*,i
O=[N+]([O-])c1ccc(N2CCN(Cc3ccccc3)CC2)s1,i,i,i,-4.98*,i
COCCNc1nnc(SCC(=O)c2c[nH]c3ccccc23)s1,i,i,i,i,i
COc1ccc(/C=C(/NC(=O)c2ccco2)C(=O)N2CCCCC2)cc1,i,i,i,i,i
Cc1ccc(NS(=O)(=O)c2cc(NC(=O)c3ccc4c(c3)NC(=O)CS4)ccc2Cl)c(C)c1,i,i,i,i,i
CCN(CC)CCCNC(=S)N1CCN(c2nc3ccccc3n2CC)CC1,i,i,i,i,i
SMILES,MrgX1 PAM,RGS4 pot,RGS4 block,MrgX1 antagonist,MrgX1 agonist
CCN1C(=O)CS/C1=N\S(=O)(=O)c1ccc(Cl)cc1,i,i,i,i,i
O=C(Nc1nc(-c2ccccc2)cs1)c1ccco1,i,i,i,i,i
Cc1cc(C)nc(N/N=C/C2=C(O)CC(c3ccc(F)cc3)CC2=O)n1 (stereo not given),i,i,i,i,i
COc1ccc([N+](=O)[O-])cc1NC(=O)C(C)OC(=O)C1CCC1 (stereo not given),i,i,i,i,i
CCOc1ccc(C2C=C(c3ccc(C)cc3)Nc3ncnn32)cc1 (stereo not given),i,i,i,i,29.9*
COc1cc(OC)cc(-c2nnc(Sc3ccc(C=O)cc3[N+](=O)[O-])o2)c1,i,i,7.18*,-4.51*,i
